{"source": "ChEMBL document CHEMBL1177643", "about": "“Synthesis, DNA-binding ability and anticancer activity of benzothiazole/benzoxazole-pyrrolo[2,1-c][1,4]benzodiazepine conjugates” (Bioorg Med Chem, 2010)", "key": {"A-375 [1]": {"tested_on": "A-375", "assay": "Cell cycle arrest in human A375 cells assessed as accumulation at G2/M phase at 0.5 uM after 24 hrs using propidium iodide staining by flow cytometry", "assay_type": "functional", "summary_of_the_method": "(§1)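 A375 cells (5×10^5) grown 24 h, then exposed to compound 24 h (DMSO control). Trypsin–EDTA harvest, fixed in ice-cold 70% ethanol at 4 °C 30 min, RNase A 37 °C 30 min, propidium iodide staining. DNA content measured by flow cytometry on 20,000 events, gated as sub-G1/G0, G1, S and G2/M.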"}, "A-375 [2]": {"tested_on": "A-375", "assay": "Cell cycle arrest in human A375 cells assessed as accumulation at G1 phase at 1 uM after 24 hrs using propidium iodide staining by flow cytometry", "assay_type": "functional", "summary_of_the_method": "as §1"}, "A-375 [3]": {"tested_on": "A-375", "assay": "Cell cycle arrest in human A375 cells assessed as accumulation at G0/G1 phase at 1 uM after 24 hrs using propidium iodide staining by flow cytometry", "assay_type": "functional", "summary_of_the_method": "as §1"}, "A-375 [4]": {"tested_on": "A-375", "assay": "Cell cycle arrest in human A375 cells assessed as accumulation at sub-G0 phase at 0.5 uM after 24 hrs using propidium iodide staining by flow cytometry", "assay_type": "functional", "summary_of_the_method": "as §1"}, "A-375 [5]": {"tested_on": "A-375", "assay": "Cell cycle arrest in human A375 cells assessed as accumulation at sub-G0 phase at 1 uM after 24 hrs using propidium iodide staining by flow cytometry", "assay_type": "functional", "summary_of_the_method": "as §1"}, "A-375 [6]": {"tested_on": "A-375", "assay": "Cell cycle arrest in human A375 cells assessed as accumulation at G0 phase at 0.5 uM after 24 hrs using propidium iodide staining by flow cytometry", "assay_type": "functional", "summary_of_the_method": "as §1"}, "A-375 [7]": {"tested_on": "A-375", "assay": "Cell cycle arrest in human A375 cells assessed as accumulation at G0/G1 phase at 2 uM after 24 hrs using propidium iodide staining by flow cytometry", "assay_type": "functional", "summary_of_the_method": "as §1"}, "Calf thymus DNA": {"tested_on": "Calf thymus DNA", "assay": "Binding affinity to calf thymus duplex-form DNA assessed as cleavage of pBR322 after 16 hrs by restriction endonuclease digestion assay in presence of BamHI", "assay_type": "nucleic-acid assay", "settings": "Bos taurus", "summary_of_the_method": "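pBR322 DNA (500 ng) preincubated with compound (5–30 μM) 16 h at 37 °C, then digested with BamHI (20 U) 1 h at 37 °C. Products run on 1% agarose in Tris–acetate EDTA, 80 V, 2 h. Read-out was ethidium bromide staining under UV, with an undigested and a fully digested control.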"}, "A-375 [8]": {"tested_on": "A-375", "assay": "Cell cycle arrest in human A375 cells assessed as accumulation at G2/M phase at 1 uM after 24 hrs using propidium iodide staining by flow cytometry", "assay_type": "functional", "summary_of_the_method": "as §1"}, "A-375 [9]": {"tested_on": "A-375", "assay": "Cell cycle arrest in human A375 cells assessed as accumulation at G1 phase at 0.5 uM after 24 hrs using propidium iodide staining by flow cytometry", "assay_type": "functional", "summary_of_the_method": "as §1"}, "A-375 [10]": {"tested_on": "A-375", "assay": "Cell cycle arrest in human A375 cells assessed as accumulation at S phase at 0.5 uM after 24 hrs using propidium iodide staining by flow cytometry", "assay_type": "functional", "summary_of_the_method": "as §1"}, "A-375 [11]": {"tested_on": "A-375", "assay": "Cell cycle arrest in human A375 cells assessed as accumulation at G0/G1 phase at 0.5 uM after 24 hrs using propidium iodide staining by flow cytometry", "assay_type": "functional", "summary_of_the_method": "as §1"}, "A-375 [12]": {"tested_on": "A-375", "assay": "Cell cycle arrest in human A375 cells assessed as accumulation at sub-G0 phase at 2 uM after 24 hrs using propidium iodide staining by flow cytometry", "assay_type": "functional", "summary_of_the_method": "as §1"}, "A-375 [13]": {"tested_on": "A-375", "assay": "Cell cycle arrest in human A375 cells assessed as accumulation at S phase at 2 uM after 24 hrs using propidium iodide staining by flow cytometry", "assay_type": "functional", "summary_of_the_method": "as §1"}, "A-375 [14]": {"tested_on": "A-375", "assay": "Cell cycle arrest in human A375 cells assessed as accumulation at G1 phase at 2 uM after 24 hrs using propidium iodide staining by flow cytometry", "assay_type": "functional", "summary_of_the_method": "as §1"}, "A-375 [15]": {"tested_on": "A-375", "assay": "Cell cycle arrest in human A375 cells assessed as accumulation at G0 phase at 2 uM after 24 hrs using propidium iodide staining by flow cytometry", "assay_type": "functional", "summary_of_the_method": "as §1"}, "A-375 [16]": {"tested_on": "A-375", "assay": "Cell cycle arrest in human A375 cells assessed as accumulation at G2/M phase at 2 uM after 24 hrs using propidium iodide staining by flow cytometry", "assay_type": "functional", "summary_of_the_method": "as §1"}, "A-375 [17]": {"tested_on": "A-375", "assay": "Cell cycle arrest in human A375 cells assessed as accumulation at S phase at 1 uM after 24 hrs using propidium iodide staining by flow cytometry", "assay_type": "functional", "summary_of_the_method": "as §1"}, "A-375 [18]": {"tested_on": "A-375", "assay": "Cell cycle arrest in human A375 cells assessed as accumulation at G0 phase at 1 uM after 24 hrs using propidium iodide staining by flow cytometry", "assay_type": "functional", "summary_of_the_method": "as §1"}}}
{"smiles": "COc1cc2c(cc1O)N=C[C@@H]1CCCN1C2=O", "values": [{"measurement": "Activity", "setting": "A-375 [1]", "value": 6.45, "unit": "%"}, {"measurement": "Activity", "setting": "A-375 [2]", "value": 74.22, "unit": "%"}, {"measurement": "Activity", "setting": "A-375 [3]", "value": 88.63, "unit": "%"}, {"measurement": "Activity", "setting": "A-375 [4]", "value": 2.23, "unit": "%"}, {"measurement": "Activity", "setting": "A-375 [5]", "value": 14.41, "unit": "%"}, {"measurement": "Activity", "setting": "A-375 [6]", "value": 3.73, "unit": "%"}, {"measurement": "Activity", "setting": "A-375 [7]", "value": 77.93, "unit": "%"}, {"measurement": "Activity", "setting": "Calf thymus DNA", "value": "Dose-dependent effect"}, {"measurement": "Activity", "setting": "A-375 [8]", "value": 6.34, "unit": "%"}, {"measurement": "Activity", "setting": "A-375 [9]", "value": 79.42, "unit": "%"}, {"measurement": "Activity", "setting": "A-375 [10]", "value": 79.42, "unit": "%"}, {"measurement": "Activity", "setting": "A-375 [11]", "value": 83.15, "unit": "%"}, {"measurement": "Activity", "setting": "A-375 [12]", "value": 26.75, "unit": "%"}, {"measurement": "Activity", "setting": "A-375 [13]", "value": 13.54, "unit": "%"}, {"measurement": "Activity", "setting": "A-375 [14]", "value": 67.23, "unit": "%"}, {"measurement": "Activity", "setting": "A-375 [15]", "value": 10.7, "unit": "%"}, {"measurement": "Activity", "setting": "A-375 [16]", "value": 8.53, "unit": "%"}, {"measurement": "Activity", "setting": "A-375 [17]", "value": 5.03, "unit": "%"}, {"measurement": "Activity", "setting": "A-375 [18]", "value": 14.41, "unit": "%"}]}
